Source: ChEMBL document CHEMBL4325869, “1,2,3,4-Tetrahydroisoquinoline/2H-chromen-2-one conjugates as nanomolar P-glycoprotein inhibitors: Molecular determinants for affinity and selectivity over multidrug resistance associated protein 1” (Eur J Med Chem, 2019)
pIC50: −log10 of the molar value.

Columns and labels:
[1] = target: T1, ATP-dependent translocase ABCB1 (Homo sapiens, UniProt P08183); test: Inhibition of MDR1 (unknown origin) expressed in MDCK cells assessed as reduction in calcein-AM efflux preincubated for 30 mins followed by calcein-AM addition measured after 30 mins by spectrofluorimetric method; type: cell-based
T1 sequence (P08183 whole entry): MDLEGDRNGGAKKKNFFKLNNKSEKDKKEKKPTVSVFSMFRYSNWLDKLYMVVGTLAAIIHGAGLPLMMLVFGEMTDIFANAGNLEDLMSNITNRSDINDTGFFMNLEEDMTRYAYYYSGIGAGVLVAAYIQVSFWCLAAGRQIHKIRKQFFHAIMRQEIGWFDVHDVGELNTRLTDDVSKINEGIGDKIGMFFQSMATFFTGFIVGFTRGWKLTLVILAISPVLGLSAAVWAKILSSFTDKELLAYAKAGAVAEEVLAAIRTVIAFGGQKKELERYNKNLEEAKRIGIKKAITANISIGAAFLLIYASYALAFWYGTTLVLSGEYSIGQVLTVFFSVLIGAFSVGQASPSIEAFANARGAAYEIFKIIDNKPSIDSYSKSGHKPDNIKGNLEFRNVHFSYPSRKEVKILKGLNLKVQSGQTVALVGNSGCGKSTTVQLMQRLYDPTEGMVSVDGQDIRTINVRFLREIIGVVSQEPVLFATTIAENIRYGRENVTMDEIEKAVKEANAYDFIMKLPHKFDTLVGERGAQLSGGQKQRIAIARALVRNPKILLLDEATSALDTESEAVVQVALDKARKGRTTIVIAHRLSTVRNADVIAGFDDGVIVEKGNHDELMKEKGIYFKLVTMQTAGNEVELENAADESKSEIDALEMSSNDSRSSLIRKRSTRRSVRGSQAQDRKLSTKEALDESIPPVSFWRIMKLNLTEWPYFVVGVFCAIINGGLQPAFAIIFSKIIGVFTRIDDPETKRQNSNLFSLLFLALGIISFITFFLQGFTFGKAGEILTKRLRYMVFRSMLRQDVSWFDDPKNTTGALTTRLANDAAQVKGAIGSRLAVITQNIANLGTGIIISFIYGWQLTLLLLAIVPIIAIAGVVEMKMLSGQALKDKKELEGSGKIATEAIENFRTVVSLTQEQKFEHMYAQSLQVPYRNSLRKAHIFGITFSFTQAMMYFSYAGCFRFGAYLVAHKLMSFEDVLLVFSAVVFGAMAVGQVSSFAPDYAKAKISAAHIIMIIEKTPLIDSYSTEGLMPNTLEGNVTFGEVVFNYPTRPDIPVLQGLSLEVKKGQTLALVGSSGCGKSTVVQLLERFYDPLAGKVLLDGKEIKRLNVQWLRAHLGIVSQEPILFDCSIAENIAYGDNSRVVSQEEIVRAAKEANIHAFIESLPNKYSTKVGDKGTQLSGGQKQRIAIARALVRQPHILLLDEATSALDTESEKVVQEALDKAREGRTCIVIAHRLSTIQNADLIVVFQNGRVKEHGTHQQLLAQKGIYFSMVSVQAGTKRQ

[2] = target: T1, ATP-dependent translocase ABCB1; test: Inhibition of MDR1 (unknown origin) expressed in MDCK cells assessed as potentiation of doxorubicin-induced cytotoxicity preincubated for 24 hrs followed by doxorubicin addition measured after 72 hrs by MTT assay; type: cell-based
In short: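 MDCK-MDR1 cells were seeded at 10,000/well, and compound was added at 0.1, 1 and 10 µM on day 2. On day 3 the medium was replaced with compound plus 10 µM doxorubicin. The 72 h run ended with MTT (0.5 mg/mL, 3 h, 37 °C) and DMSO solubilization, read at 570/630 nm. Growth is % of drug-free control, compared against doxorubicin alone by one-way ANOVA with Bonferroni post-hoc.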

[3] = tested on: MDCK; test: Cytotoxicity against MDCK cells expressing MDR1 assessed as reduction in cell viability at 10 uM after 72 hrs by MTT assay; type: ADME, cell-based, Canis lupus familiaris; conditions: dog
In short: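 MDCK-MDR1 cells (DMEM high glucose, 10% FBS, 37 °C, 5% CO2) were seeded at 10,000/well. Compound was added at 0.1, 1 and 10 µM the next day. On day 3 the medium was replaced with compound alone, and the 72 h run ended with MTT (0.5 mg/mL, 3 h, 37 °C). Formazan was dissolved in DMSO and read at 570/630 nm. Viability is % of untreated control with solvent controls, from 2-3 independent experiments in triplicate.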

Structure (SMILES)	pIC50 [1]	inhibition (INH) [2]	Activity [3]
Cc1c(C)c2ccc(OCCN3CCc4ccccc4C3)cc2oc1=O	4.82		
COc1cc2c(cc1OC)CN(CCCCCOc1ccc3c(C)c(C)c(=O)oc3c1)CC2	7.15	Dose-dependent effect	Non-Toxic
COc1cc2c(cc1OC)CN(CCCCCOc1ccc3cc(-c4ccccc4)c(=O)oc3c1)CC2	6.41	Dose-dependent effect	Non-Toxic
COc1cc2c(cc1OC)CN(CCc1ccc(COc3ccc4c(C)c(C)c(=O)oc4c3)cc1)CC2	6.72	Dose-dependent effect	Non-Toxic
COc1cc2c(cc1OC)CN(CCCCOc1ccc3cc(-c4ccccc4)c(=O)oc3c1)CC2	6.39		
COc1cc2c(cc1OC)CN(CCCCCOc1ccc3c(C)c(Br)c(=O)oc3c1)CC2	6.55	Dose-dependent effect	Non-Toxic
Cc1c(C)c2ccc(OCCCCCN3CCc4ccccc4C3)cc2oc1=O	6.26	Dose-dependent effect	Non-Toxic
COc1cc2c(cc1OC)CN(Cc1ccc(COc3ccc4c(C)c(C)c(=O)oc4c3)cc1)CC2	6.72		
Cc1c(C)c2ccc(OCCCN3CCc4ccccc4C3)cc2oc1=O	5.57		
COc1cc2c(cc1OC)CN(CCCCCOc1ccc3c(c1)oc(=O)c1ccccc13)CC2	6.48		
COc1cc2c(cc1OC)CN(CCCCOc1ccc3c(C)c(C)c(=O)oc3c1)CC2	6.82		
COc1cc2c(cc1OC)CN(C/C=C/COc1ccc3c(C)c(C)c(=O)oc3c1)CC2	6.00		
COc1cc2c(cc1OC)CN(CCCOc1ccc3c(C)c(C)c(=O)oc3c1)CC2	6.72		
COc1cc2c(cc1OC)CN(Cc1cccc(COc3ccc4ccc(=O)oc4c3)c1)CC2	6.11		
COc1cc2c(cc1OC)CN(CC/C=C1\CCCc3c(OC)cccc31)CC2	5.92		
COc1cc2c(cc1OC)CN(CCCCCOc1ccc3c(C)c(-c4ccccc4)c(=O)oc3c1)CC2	6.66	Dose-dependent effect	Non-Toxic
COc1cc2c(cc1OC)CN(Cc1ccccc1COc1ccc3c(C)c(C)c(=O)oc3c1)CC2	6.80		
COc1cc2c(cc1OC)CN(CCOc1ccc3c(C)c(C)c(=O)oc3c1)CC2	6.42		
COc1cc2c(cc1OC)CN(CCCCOc1ccc3c(C)c(Cl)c(=O)oc3c1)CC2	6.25		
COc1cc2c(cc1OC)CN(Cc1cccc(COc3ccc4c(C)c(C)c(=O)oc4c3)c1)CC2	6.80		
Cc1c(C)c2ccc(OCCCCN3CCc4ccccc4C3)cc2oc1=O	6.04		
COc1cc2c(cc1OC)CN(CCCCCCOc1ccc3c(C)c(C)c(=O)oc3c1)CC2	6.66		
COc1cc2c(cc1OC)CN(CCCCCOc1ccc3c(C)c(Cl)c(=O)oc3c1)CC2	6.34		
